The record followed here is ChEMBL document CHEMBL3112476, “Inhibition of IκB kinase-β and IκB kinase-α by heterocyclic adamantyl arotinoids” (Bioorg Med Chem, 2014).

Experiment [1] concerns Jurkat. The experiment is described as follows: Induction of apoptosis in human Jurkat cells assessed as activation of DEVDase at 5 uM after 4 hrs by fluorometric assay relative to control. Type of experiment: functional. The essentials:
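Jurkat cells (20,000/well, 0.5% FBS RPMI) were treated 4 h with 5 µM compound and lysed 15 min in PIPES pH 7 buffer with NP-40, cytochalasin B and protease inhibitors. An equal volume of 2× caspase buffer containing 100 µM Ac-DEVD-AFC was added. AFC fluorescence (ex 390/em 510 nm) was read every 2 min for 1 h at 37 °C; the linear slope was taken as activity, expressed as fold over DMSO control. Data: 2 experiments, triplicate.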

The target in experiment [2] is T1, Inhibitor of nuclear factor kappa-B kinase subunit beta (Homo sapiens) (UniProt O14920).
T1 sequence (whole entry): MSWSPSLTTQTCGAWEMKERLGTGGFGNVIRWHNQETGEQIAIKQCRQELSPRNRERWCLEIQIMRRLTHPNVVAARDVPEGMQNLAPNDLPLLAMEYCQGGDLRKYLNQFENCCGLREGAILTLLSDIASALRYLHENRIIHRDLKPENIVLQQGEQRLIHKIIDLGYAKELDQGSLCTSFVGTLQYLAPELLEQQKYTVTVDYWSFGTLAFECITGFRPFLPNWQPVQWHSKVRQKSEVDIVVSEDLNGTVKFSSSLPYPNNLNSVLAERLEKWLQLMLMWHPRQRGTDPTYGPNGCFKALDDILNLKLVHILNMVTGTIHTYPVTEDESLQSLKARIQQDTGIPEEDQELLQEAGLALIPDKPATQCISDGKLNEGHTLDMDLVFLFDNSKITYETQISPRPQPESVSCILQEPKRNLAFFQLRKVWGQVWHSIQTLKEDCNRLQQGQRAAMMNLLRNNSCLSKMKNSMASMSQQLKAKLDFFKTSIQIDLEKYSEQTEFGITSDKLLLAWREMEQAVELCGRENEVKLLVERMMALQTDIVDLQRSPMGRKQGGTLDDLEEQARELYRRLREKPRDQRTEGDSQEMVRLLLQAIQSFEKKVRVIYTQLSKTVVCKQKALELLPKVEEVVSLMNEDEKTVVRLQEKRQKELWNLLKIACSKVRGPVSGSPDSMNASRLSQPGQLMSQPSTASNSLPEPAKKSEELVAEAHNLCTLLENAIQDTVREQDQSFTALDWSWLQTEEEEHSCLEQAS
The experiment is described as follows: Inhibition of recombinant IKKbeta (unknown origin) using ulight-IkappaomegaBalpha as substrate at 20 uM after 1 hr by LANCE ultra TR-FRET assay relative to control. Background: In TR-FRET formats the signal depends on donor and acceptor labels being close together.

Experiment [3] has as its target T2, Retinoic acid receptor alpha (Homo sapiens) (UniProt P10276).
T2 sequence (whole entry): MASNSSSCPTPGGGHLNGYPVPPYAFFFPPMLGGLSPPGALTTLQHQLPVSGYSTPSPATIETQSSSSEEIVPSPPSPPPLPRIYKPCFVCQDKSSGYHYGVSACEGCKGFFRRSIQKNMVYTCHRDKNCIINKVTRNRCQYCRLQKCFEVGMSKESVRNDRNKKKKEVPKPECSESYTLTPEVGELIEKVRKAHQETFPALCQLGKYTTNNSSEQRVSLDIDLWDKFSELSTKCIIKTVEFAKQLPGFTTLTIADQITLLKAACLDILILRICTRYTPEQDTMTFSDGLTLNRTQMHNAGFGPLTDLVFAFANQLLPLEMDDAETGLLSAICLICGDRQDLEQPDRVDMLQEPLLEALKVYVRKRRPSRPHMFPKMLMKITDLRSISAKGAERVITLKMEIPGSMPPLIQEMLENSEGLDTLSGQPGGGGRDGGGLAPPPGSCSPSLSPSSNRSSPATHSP
The experiment is described as follows: Antagonist activity at Gal4-fused RARalpha (unknown origin) transfected in HEK293 cells assessed as ATRA-induced transcriptional activity at 4 uM by luciferase/beta-galactosidase reporter gene assay relative to ATRA-treated control. Also noted: scale not given: the % may be the effect or the level left. Type of experiment: cell-based. The essentials:
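Same Gal4-RARα HEK-293 UAS-luciferase system, stimulated with 0.1 µM atRA alone or with 4 µM compound (40-fold molar excess); 1 µM UVI2024 served as control antagonist. Background-subtracted luciferase was normalized to β-galactosidase and given as percent of atRA-stimulated cells. Data: 2–3 experiments, triplicate.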
On the technique in general: A reporter such as luciferase makes a cellular process visible.

The nature of experiment [4]: Cytotoxicity against human Jurkat T cells assessed as cell viability at 4 uM after 24 hrs by CellTiter-Glo assay relative to control. The experiment is classed as functional. As to conditions: read-out: Activity. In a few lines: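 Jurkat cells in 0.5% FBS RPMI were exposed to 4 µM compound or 0.1% DMSO for 24 h. Viability was read as ATP by CellTiter-Glo luminescence and expressed as percent of solvent control; below 60% counted as cell killing. Data: three experiments, triplicate.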

Experiment [5] addresses T3, Inhibitor of nuclear factor kappa-B kinase subunit alpha (Homo sapiens) (UniProt O15111).
T3 sequence (whole entry): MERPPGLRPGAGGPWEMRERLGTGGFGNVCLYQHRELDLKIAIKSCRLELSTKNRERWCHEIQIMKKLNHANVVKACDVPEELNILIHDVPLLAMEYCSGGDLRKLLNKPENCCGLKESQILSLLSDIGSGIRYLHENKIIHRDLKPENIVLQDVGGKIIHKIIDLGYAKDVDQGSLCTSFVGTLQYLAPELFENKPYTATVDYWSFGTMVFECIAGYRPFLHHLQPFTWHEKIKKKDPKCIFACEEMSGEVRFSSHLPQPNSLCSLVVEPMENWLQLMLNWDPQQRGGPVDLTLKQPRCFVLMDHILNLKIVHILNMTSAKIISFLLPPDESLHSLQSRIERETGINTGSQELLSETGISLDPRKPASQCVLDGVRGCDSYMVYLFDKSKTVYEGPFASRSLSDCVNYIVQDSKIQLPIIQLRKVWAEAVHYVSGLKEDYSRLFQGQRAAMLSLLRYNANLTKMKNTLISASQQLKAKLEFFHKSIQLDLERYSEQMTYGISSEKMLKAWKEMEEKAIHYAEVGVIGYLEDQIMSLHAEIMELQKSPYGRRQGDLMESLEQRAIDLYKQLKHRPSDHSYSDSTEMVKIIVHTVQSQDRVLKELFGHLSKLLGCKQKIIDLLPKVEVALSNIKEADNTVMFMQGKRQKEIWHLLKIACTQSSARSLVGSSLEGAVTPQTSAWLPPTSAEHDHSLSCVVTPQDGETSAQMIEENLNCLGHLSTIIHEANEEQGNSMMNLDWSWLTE
In words: Inhibition of recombinant IKKalpha (unknown origin) using ulight-IkappaomegaBalpha as substrate at 20 uM after 2 hrs by LANCE ultra TR-FRET assay relative to control. In a few lines: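 Recombinant IKKα (4 nM), IKKβ (1 nM) or IKKε (2 nM) in 50 mM Hepes pH 7.4, 10 mM MgCl2, 1 mM EGTA, 2 mM DTT, 0.01% Tween-20. Substrate was 50 nM ULight-IκBα (IKKα/β) or ULight-rpS6 (IKKε); ATP was 1.25 µM (α/β) or 5 µM (ε). Compound was tested at 20 µM. Incubation was 1 h (IKKβ) or 2 h (IKKα/ε) at room temperature, stopped with 20 mM EDTA plus 2 nM Eu-anti-phospho antibody, then TR-FRET 665/615 nm. Results are percent inhibition versus solvent; 3–4 experiments, triplicate.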

For orientation: inhibition means how much of the control response was suppressed. As for `COCCOCOc1ccc(-c2ncc(/C=C/C(=O)O)nc2OC)cc1C12CC3CC(CC(C3)C1)C2`, in experiment [1], the “fold change (FC)” value was 0.2. The inhibition is 1.6% in experiment [2] and 4.2% in experiment [5]. The Activity in experiment [3] is 78.7%. Further, in experiment [4], the viability at 4 µM was found to be 94.9%.
For the compound `COCCOCOc1cc(C)c(-c2ncc(/C=C/C(=O)O)s2)cc1C12CC3CC(CC(C3)C1)C2`, the “fold change (FC)” value in experiment [1] turned out to be 1.6. Also, the inhibition in experiment [2] stood at 12.2%; in experiment [5] it was 29.2%. Also, in experiment [3], the Activity came to 75.3%. Besides, the viability at 4 µM in experiment [4] was found to be 96.1%.
In the same order, the values of `Cc1cc(O)c(C23CC4CC(CC(C4)C2)C3)cc1-c1ccc(/C=C/C(=O)O)cc1Cl` are 0.8, 4.9%, 23.7%, 67.1% and 34.1%.
In the same order, the values of `COCCOCOc1cc(C)c(-c2ncc(/C=C/C(=O)O)nc2OC)cc1C12CC3CC(CC(C3)C1)C2` are 0.3, 3.8%, 45.7%, 99.5% and 96.5%.
As to `O=C(O)c1ccc(-c2cnc(-c3ccc(O)c(C45CC6CC(CC(C6)C4)C5)c3)s2)cc1`, in experiment [1], the “fold change (FC)” value worked out at 81.4. Also, the inhibition in experiment [2] was determined as 94.1%; in experiment [5], 85.3%. In experiment [3], the Activity came to 66.2%. Besides, in experiment [4], the viability at 4 µM turned out to be 6%.
For `O=C(O)/C=C/c1cnc(-c2ccc(O)c(C34CC5CC(CC(C5)C3)C4)c2)s1`, the “fold change (FC)” value in experiment [1] was 0.6. Moreover, the results for the inhibition in experiment [2] and in experiment [5] were 5% and 32.8%, respectively. Further, the Activity in experiment [3] came to 92.4%. Moreover, the viability at 4 µM in experiment [4] came to 92.9%.
In the same order, the values of `Cc1cc(O)c(C23CC4CC(CC(C4)C2)C3)cc1-c1ncc(/C=C/C(=O)O)s1` are 1.5, 26.2%, 46.6%, 87.3% and 92.3%.
In the same order, the values of `COc1nc(/C=C/C(=O)O)cnc1-c1ccc(O)c(C23CC4CC(CC(C4)C2)C3)c1` are 3.1, 8.2%, 17.9%, 93.2% and 60.9%.
With `COc1nc(-c2ccc(C(=O)O)cc2)cnc1-c1ccc(O)c(C23CC4CC(CC(C4)C2)C3)c1`, in experiment [1], the “fold change (FC)” value stood at 42.6. For the same compound, the inhibition in experiment [2] turned out to be 83.9%; in experiment [5] it was 78.5%. Moreover, the Activity in experiment [3] is 95.4%. For the same compound, the viability at 4 µM in experiment [4] stood at 14.9%.
In the same order, the values of `COCCOCOc1cc(C)c(-c2ncc(-c3ccc(C(=O)O)cc3)s2)cc1C12CC3CC(CC(C3)C1)C2` are 4.9, 87.7%, 73.3%, 61.6% and 59.5%.
With `COCCOCOc1ccc(-c2ncc(-c3ccc(C(=O)O)cc3)s2)cc1C12CC3CC(CC(C3)C1)C2`, the “fold change (FC)” value in experiment [1] is recorded as 9.8. Further, the inhibition amounted to 89.3% in experiment [2] and 82.9% in experiment [5]. In experiment [3], the Activity amounted to 92.4%. The viability at 4 µM in experiment [4] was determined as 74.5%.
With `COCCOCOc1cc(C)c(-c2ccc(/C=C/C(=O)O)cc2Cl)cc1C12CC3CC(CC(C3)C1)C2`, the “fold change (FC)” value in experiment [1] was 1.3. For the same compound, the inhibition in experiment [2] worked out at 4.3%; in experiment [5], 13.5%. Moreover, the Activity in experiment [3] was 61.5%. In addition, the viability at 4 µM in experiment [4] amounted to 83.7%.
`COCCOCOc1cc(C)c(-c2ccc3cc(C(=O)O)ccc3c2Cl)cc1C12CC3CC(CC(C3)C1)C2`: the “fold change (FC)” value in experiment [1] came to 12.4. For the same compound, the inhibition was 79.2% in experiment [2] and 33.9% in experiment [5]. The Activity in experiment [3] came to 82.7%. Also, in experiment [4], the viability at 4 µM amounted to 33.1%.
Turning to `COCCOCOc1cc(C)c(-c2ccc(CC(=O)O)cc2Cl)cc1C12CC3CC(CC(C3)C1)C2`, in experiment [1], the “fold change (FC)” value stood at 2.6. Besides, the inhibition in experiment [2] turned out to be 39.8%; in experiment [5], 42.3%. Further, the Activity in experiment [3] is 74.1%. For the same compound, in experiment [4], the viability at 4 µM is 86.8%.
Regarding `COc1nc(/C=C/C(=O)O)cnc1-c1cc(C23CC4CC(CC(C4)C2)C3)c(O)cc1C`, in experiment [1], the “fold change (FC)” value is on record as 2.6. For the same compound, the values for the inhibition in experiment [2] and in experiment [5] were 7.3% and 50.1%, respectively. Besides, the Activity in experiment [3] was determined as 89%. Further, in experiment [4], the viability at 4 µM came to 70.9%.
Consider `Cc1cc(O)c(C23CC4CC(CC(C4)C2)C3)cc1-c1ccc(CC(=O)O)cc1Cl`, for which the “fold change (FC)” value in experiment [1] turned out to be 1.8. Further, the inhibition is 4.9% in experiment [2] and 26.9% in experiment [5]. For the same compound, the Activity in experiment [3] turned out to be 79.7%. In experiment [4], the viability at 4 µM worked out at 45.8%.
As to `CC(=O)NCCCOc1cc(/C=C/C(=O)O)ccc1-c1cc(C23CC4CC(CC(C4)C2)C3)c(O)cc1C`, the “fold change (FC)” value in experiment [1] worked out at 6.3. For the same compound, the inhibition in experiment [2] was 0%; in experiment [5], 2.3%. Besides, the Activity in experiment [3] was 70%. The viability at 4 µM in experiment [4] is 28%.
As to `Cc1cc(O)c(C23CC4CC(CC(C4)C2)C3)cc1-c1ccc2cc(C(=O)O)ccc2c1Cl`, in experiment [1], the “fold change (FC)” value was found to be 55.8. Further, the inhibition came to 96.4% in experiment [2] and 87.3% in experiment [5]. The Activity in experiment [3] is 90%. Also, the viability at 4 µM in experiment [4] stood at 7.7%.
